# This is a sample that favours compounds with a hit; in the whole collection about 2.1% have one here.
# KLK5 inh: kallikrein 5 (human) inhibition; recombinant hK5, fluorogenic AMC substrate cleavage; AID 873; inhibition, % at 5 µM; 210,000 tested, 0.59% active;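 active = inhibition of 40% or more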;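 also: 0% = enzyme controls without compound and 100% = no-enzyme blanks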
# thrombin 1536: thrombin (human) inhibition; P00734; alpha-thrombin, Boc-VPR-AMC fluorogenic substrate cleavage; inhibition, % at 5 µM; 220,000 tested, 0.26% active; AID 1046;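 active = inhibition at or above 40%; inactive = inhibition below 40%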;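 also: 0% = enzyme with no compound and 100% = wells without enzyme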
#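 signal = AMC fluorescence, 355/460 nm | material = human alpha-thrombin enzyme | control set = enzyme without compound as high, wells lacking enzyme as low | times = reaction at room temperature | read-out basis = percent inhibition scaled between no-compound controls and no-enzyme blanks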
# FXIIa inh 1536: inhibitors of human coagulation factor XIIa; P00748; purified FXIIa, Boc-QGR-AMC fluorogenic substrate, 2 h; inhibition, % at 5 µM; 220,000 tested, 0.3% active; in the data active = inhibition above about 40%;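 also: 0% = enzyme with no compound and 100% = blank without enzyme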
# EP2 antag: EP2 receptor (human) inhibition; 260,000 tested, 0.52% active; inhibition, % at 25 µM; C6 glioma cells expressing human EP2, cAMP TR-FRET; cells stimulated with saturating PGE2; P43116; AID 1422;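 active = percent inhibition above 40 after rounding to a whole number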;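 also: rat C6 glioma host cells with rolipram phosphodiesterase inhibitor present; the protocol text gives 20 µM as final concentration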
# Target sequence (P43116 whole entry, looked up): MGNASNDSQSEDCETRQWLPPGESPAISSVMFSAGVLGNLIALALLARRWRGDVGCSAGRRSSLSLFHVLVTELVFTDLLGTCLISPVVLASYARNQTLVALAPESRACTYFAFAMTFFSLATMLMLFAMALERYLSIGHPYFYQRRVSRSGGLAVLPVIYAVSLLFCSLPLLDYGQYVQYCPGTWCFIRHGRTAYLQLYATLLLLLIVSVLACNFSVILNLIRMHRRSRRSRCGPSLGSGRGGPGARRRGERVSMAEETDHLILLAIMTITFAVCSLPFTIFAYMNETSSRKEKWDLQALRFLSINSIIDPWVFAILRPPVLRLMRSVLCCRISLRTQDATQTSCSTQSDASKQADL
# FXIa inh: blocks human coagulation factor XIa protease activity. inhibition, % at 5 µM. 220,000 tested, 0.14% active. P03951. purified FXIa, Boc-Glu-Ala-Arg-AMC fluorogenic substrate;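 active = inhibition of at least 40%; inactive = inhibition below 40%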;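 also: fluorescence of freed AMC excited at 355 nm; 0% = enzyme without compound and 100% = no enzyme blank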
# EP2 mod: EP2 receptor (human) modulation; 260,000 tested, 0.83% active; EP2-expressing cells, cAMP HTRF FRET, PGE2 co-stimulation; AID 940; induction, % at 25 µM;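 active = compounds whose cAMP rise, as percent of the full-agonist control response, exceeds 60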;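 also: rat C6 glioma line stably carrying human EP2 under a CMV promoter; the protocol text gives 20 µM as final concentration; 100% = response of wells given 1 µM PGE2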
# EP2 confirm: EP2 receptor cAMP induction, counter-screens negative; shares compounds with EP2 mod; C6 glioma EP2 cells, cAMP HTRF induction; plus low (about EC15) PGE2 agonist; calls only at 20 µM (by protocol); 1,300 tested, 47% active; AID 1080;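 active = cAMP induction above 50% in the main assay while under 30% in all four parallel counter assays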;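 also: rat C6 glioma cells stably expressing human EP2 receptor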
# Starred values were filed as active, the others as inactive; i = inactive; / = not tested or not shown; + = active, no number; ! = not active in a repeat.
SMILES,KLK5 inh,thrombin 1536,FXIIa inh 1536,EP2 antag,FXIa inh,EP2 mod,EP2 confirm
OC(Cc1ccccc1)(Cc1ccccc1)c1ccccc1,/,/,/,8.7,/,59.0,i
O=C(Nc1ccccc1N1CCOCC1)c1ccc2ccccc2n1,-12.4,3.4,13.2,7.3,7.2,69.6*,+
CCCCOc1c(Br)cc(/C=N/O)cc1OCC,-8.8,-6.1,2.3,/,1.2,66.2*,i
CCOC(=O)c1c(-c2cccs2)csc1NC(=O)c1ccncc1,-7.1,-4.1,6.3,6.9,-2.8,57.8,/
CCn1c2ccccc2c2cc(Nc3cc(C)nc4ncnn34)ccc21,-7.7,-2.3,15.2,8.0,4.2,82.7*,+
c1ccc(-c2cc(-c3ccncc3)nc3ccc4ccccc4c23)cc1,-11.8,-4.6,12.6,4.8,6.4,98.6*,+
CCOc1ccc(CCNC(=O)c2cc3c(C)nccc3[nH]c2=O)cc1OCC,/,2.6,6.2,13.9,0.5,-19.6,/
C[N+]12CCCCC1C(COCCC#N)CCC2 (stereo not given),/,/,/,14.6,/,0.2,/
CNC(=O)CSc1nc2nc(C)cc(C)n2n1,2.5,2.0,17.4,17.9,0.4,12.1,/
O=C(c1ccc2c(c1)OCO2)N(Cc1cccs1)C1(C(=O)NC2CCCCC2)CCCCC1,-9.7,-3.4,4.7,4.4,0.7,71.3*,i
O=C(NCc1ccco1)c1ccc2c(c1)N(Cc1ccccc1)CCS2,-0.7,-8.0,-5.3,4.8,3.6,16.0,/
c1ccc(-c2noc(-c3cccc4ccccc34)n2)cc1,2.6,-9.4,7.0,3.0,2.3,68.6*,i
CCCCc1nc2sc3c(SCC(=O)NCc4ccco4)ncnc3c2c2c1CCC2,-23.1,0.4,15.0,10.5,1.3,68.5*,i
Cc1cc(C(=O)O)c(CN2CCCC2)o1,/,/,/,5.0,/,-22.6,/
Cc1ccccc1Nc1cccc2nonc12,-0.3,-1.8,7.2,6.8,17.1,66.5*,+
CC(=O)N(CCCN1CCOCC1)c1nc(-c2ccc(Cl)cc2)cs1,/,/,/,15.5,/,-32.3,/
O=C1c2ccccc2OC2(C=Cc3ccccc3O2)N1Cc1ccccc1 (stereo not given),-19.9,-2.1,11.9,/,-0.6,76.5*,+
O=c1c2ccccc2c(-c2ccccc2)nn1Cc1c(Cl)cccc1Cl,-6.0,-2.1,11.6,5.9,1.2,85.3*,+
CCn1c(N2CCC(C(=O)NCc3cccc(OC)c3)CC2)nc2ccccc21,/,/,/,/,/,-49.9,/
CC(C)NC[C@@H](O)c1ccc(O)c2ncccc12,/,/,/,10.9,/,16.8,/
Cc1ccc(C2(C(F)(F)F)NC(=O)C3=C(CC(C)(C)CC3=O)O2)cc1 (stereo not given),/,/,/,10.7,/,7.5,/
CO/N=C/C(=N\Nc1ccccc1)C(=O)c1ccccc1,12.4,-2.9,6.6,2.0,12.2,84.3*,+
CCn1nnnc1SCC(=O)Nc1cccc(C)n1,-3.5,4.8,18.4,9.3,8.0,70.0*,i
Cc1ccc(-c2nc3ccccc3nc2Cl)cc1,-6.1,-6.4,-0.7,7.9,-5.3,65.2*,i
CCOC(=O)c1sc(NC(C)=O)nc1C,-2.2,-2.6,13.7,26.5,1.6,-2.3,/
SMILES,KLK5 inh,thrombin 1536,FXIIa inh 1536,EP2 antag,FXIa inh,EP2 mod,EP2 confirm
O=c1[nH]c(SCc2cccc(Cl)c2)nc2c1CCCC2,3.0,-1.7,4.7,9.2,0.3,66.0*,i
CC1CCN(c2nc3c(c(=O)[nH]2)CCN(Cc2ccc(F)cc2)C3)CC1,/,/,/,/,/,-13.9,/
COC(=O)c1ccc(COC(=O)CCC(=O)Nc2cccc3cccnc23)cc1,/,/,/,11.1,/,-38.5,/
Cc1ccc(-c2cc(C(=O)Nc3ccc(S(=O)(=O)Nc4onc(C)c4C)cc3)c3ccccc3n2)cc1,-4.3,-10.7,2.5,7.3,-1.6,20.0,/
N#CCSc1nc2ccccc2c(=O)n1C1CCCCC1,-17.9,-0.5,6.0,11.8,-3.9,70.7*,+
O=C(c1ccco1)N1N=C(c2ccncc2)CC1(O)C(F)(F)F (stereo not given),-1.2,-4.7,12.7,6.9,0.5,36.3,/

# Screening data as filed in PubChem BioAssay.
